Assay [1] has as its system BMDC. Kind of assay: Inhibition of LPS-induced immune response in C57BL/6 mouse BMDC assessed as reduction in TNFalpha secretion up to 25 uM pretreated for 30 mins followed by LPS-challenge measured after 6 hrs by ELISA. In kind it is functional, cell-based. Summed up:
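Mouse BMDCs (female C57BL/6 bone marrow, GM-CSF-derived, ≥90% CD11c+ on day 7) pretreated 30 min with graded compound concentrations, then stimulated with LPS 50 ng/mL for 6 h. Supernatant TNF-α, IL-6, IL-10 and IL-12p70 quantified by sandwich ELISA. Mean ± SEM vs LPS-only cells; experiments repeated at least three times.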

The target in assay [2] is T1, Toll-like receptor 4 (Mus musculus) (UniProt Q9QUK6).
T1 sequence (whole entry): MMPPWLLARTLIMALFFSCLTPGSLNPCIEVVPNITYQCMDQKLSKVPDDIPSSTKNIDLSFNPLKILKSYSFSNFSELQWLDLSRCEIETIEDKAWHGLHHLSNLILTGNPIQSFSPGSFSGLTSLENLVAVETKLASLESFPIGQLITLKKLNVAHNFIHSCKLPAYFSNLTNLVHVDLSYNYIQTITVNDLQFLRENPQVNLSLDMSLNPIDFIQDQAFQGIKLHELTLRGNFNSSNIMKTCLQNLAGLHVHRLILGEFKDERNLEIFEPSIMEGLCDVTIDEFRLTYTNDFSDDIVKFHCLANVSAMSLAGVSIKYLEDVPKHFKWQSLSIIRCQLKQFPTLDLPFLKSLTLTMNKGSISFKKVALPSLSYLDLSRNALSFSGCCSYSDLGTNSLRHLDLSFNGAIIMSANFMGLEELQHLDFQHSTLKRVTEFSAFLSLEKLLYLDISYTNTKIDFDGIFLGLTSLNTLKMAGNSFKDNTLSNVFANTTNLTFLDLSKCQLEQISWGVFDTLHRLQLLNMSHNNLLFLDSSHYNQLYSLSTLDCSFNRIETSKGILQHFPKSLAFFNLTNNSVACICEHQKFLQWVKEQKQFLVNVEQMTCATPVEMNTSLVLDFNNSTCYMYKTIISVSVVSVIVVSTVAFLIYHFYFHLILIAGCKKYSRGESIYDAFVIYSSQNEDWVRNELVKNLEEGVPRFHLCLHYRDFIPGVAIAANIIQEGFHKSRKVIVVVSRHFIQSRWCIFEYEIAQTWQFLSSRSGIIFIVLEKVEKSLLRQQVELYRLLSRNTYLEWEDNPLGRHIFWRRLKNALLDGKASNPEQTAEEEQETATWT
Kind of assay: Inhibition of LPS-induced TLR4 activation in C57BL/6 mouse BMDC assessed as reduction in JNK1 phosphorylation at 25 uM pretreated for 30 mins followed by LPS-challenge measured after 15 to 90 mins by Western blot analysis. In kind it is cell-based. Summed up: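 BMDCs were pretreated 30 min with 25 μM compound, then stimulated with LPS 50 ng·mL−1 for the indicated times. Lysates (25 μg protein) were run on 10% SDS-PAGE and immunoblotted for phospho/total ERK, JNK, p38 and Akt, plus COX-2, IκBα and α-tubulin, with ECL detection. Representative of three experiments.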

The test system of assay [3] is Mus musculus. Kind of assay: Antiinflammatory activity in Balb/c mouse model of LPS-induced endotoxemia assessed as reduction in IL6 level in lungs at 1 mg/kg, ip pretreated for 1 hr followed by LPS-challenge measured after 12 hrs by ELISA. In kind it is functional, organism-based. Summed up: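 BALB/c mice got 1 mg·kg−1 i.p. 1 h before i.p. LPS 10 mg·kg−1. After 12 h, TNF-α and IL-6 in lung lysates were measured by sandwich ELISA. Means ± SEM.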

Assay [4] relates to BMDC. In words: Inhibition of Escherichia coli DH5alpha infection-induced immune response in C57BL/6 mouse BMDC assessed as reduction in TNFalpha secretion at 25 uM pretreated for 30 mins followed by Escherichia coli DH5alpha infection for 6 hrs by ELISA. In kind it is functional, cell-based. Summed up: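 C57BL/6 BMDCs received 25 μM compound and E. coli DH5α, 3 × 10^6 CFU·mL−1. Schedules were: compound 30 min before a 6 h infection; co-addition for 6 h; or compound for 30, 60, 90 or 120 min plus 6 h infection. Supernatant TNF-α, IL-6, IL-10 and IL-12p70 were measured by ELISA. At least three experiments in triplicate.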

Assay [5] relates to BMDC. In words: Inhibition of Escherichia coli K1 infection-induced immune response in C57BL/6 mouse BMDC assessed as reduction in TNFalpha secretion at 25 uM pretreated for 30 mins followed by Escherichia coli K1 infection for 6 hrs by ELISA. In kind it is functional, cell-based. Summed up: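 BMDCs from C57BL/6 mice were given 25 μM compound and E. coli K1, […]. Timing was: compound 30 min before a 6 h infection; cotreatment for 6 h; or compound for 30–120 min with 6 h infection. Supernatant cytokines (TNF-α, IL-6, IL-10, IL-12p70) were measured by ELISA. At least three experiments in triplicate.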

Assay [6] relates to Mus musculus. In words: Antiseptic activity in Balb/c mouse model of Escherichia coli K1 infection-induced sepsis assessed as reduction in serum IL6 level at 1 mg/kg, ip pretreated for 1 hr followed by Escherichia coli K1 infection measured after 2 hrs by ELISA. In kind it is functional, organism-based. An outline of the steps: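 BALB/c mice received 1 mg·kg−1 i.p. 1 h before i.p. E. coli K1 RS218, 1 × 10^6 CFU per mouse. Serum was collected at 2 h, and TNF-α, IL-6 and IL-10 were quantified by sandwich ELISA. Means ± SEM.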

The subject of assay [7] is Mus musculus. Kind of assay: Antiinflammatory activity in Balb/c mouse model of LPS-induced endotoxemia assessed as increase in IL10 producing Tr1 population in splenocyte at 1 mg/kg, ip pretreated for 1 hr followed by LPS-challenge measured after 12 hrs by flow cytometric analysis. In kind it is functional, organism-based.
Assay [8] concerns Mus musculus. In words: Antiseptic activity in Balb/c mouse model of Escherichia coli K1 infection-induced sepsis assessed as reduction in bacterial count in kidneys at 1 mg/kg, ip pretreated for 1 hr followed by Escherichia coli K1 infection measured after 12 hrs. In kind it is functional, organism-based. An outline of the steps:
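Pretreatment was 1 mg·kg−1 i.p. 1 h before i.p. E. coli K1 (1 × 10^6 CFU per mouse) in BALB/c mice. At 12 h, lungs, liver and kidneys were homogenized in PBS and diluted 1:1000. 10 μL was plated on LB agar, incubated 24 h at 37 °C, and colonies counted.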

In assay [9] the test system is Mus musculus. In words: Antiseptic activity in Balb/c mouse model of Escherichia coli K1 infection-induced sepsis assessed as increase in survival rate at 1 mg/kg, ip pretreated for 1 hr followed by Escherichia coli K1 infection measured over 72 hrs relative to control. In kind it is functional. Summed up: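 BALB/c mice dosed i.p. 1 h before i.p. E. coli K1 strain RS218 (O18:K1:H7) challenge, 1 × 10^7 CFU per mouse, diluted in LB broth; n = 10; survival monitored over 72 h.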

Activity calls are given as the source filed them. The calls are words filed in the database; no cut-off is given here.

In the case of `COc1ccc(-c2oc3cc(O)cc(O)c3c(=O)c2O)cc1O` [TAMARIXETIN], the inhibition entry (with BMDC [1]; in [2]; in the assay with BMDC [4]; in the assay with BMDC [5]) was “Active” in each case. In addition, the result in the assay on Mus musculus [3], with Mus musculus [6], in the assay on Mus musculus [7] and in the assay with Mus musculus [8] was Active. Moreover, the Activity in the assay with Mus musculus [9] is reported as 80%.

The values are drawn from ChEMBL document CHEMBL4145607, “Tamarixetin Exhibits Anti-inflammatory Activity and Prevents Bacterial Sepsis by Increasing IL-10 Production” (J Nat Prod, 2018).
